{"source": "paper PMC9037808", "about": "(RSC Advances, 2021)", "assay_type_in_all_cases": "cell-based", "key": {"HeLa [1]": {"test_system": "HeLa", "experiment": "MTT cytotoxicity assay, HeLa", "settings": "read-out: IC50, HeLa", "procedure,_shortened": "(§1)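 Cells were grown at 37 °C in 5% CO2: HeLa and NRK-52E in DMEM, NCI-H520 in RPMI, each with 10% heat-inactivated FBS plus penicillin/streptomycin/amphotericin B. They were seeded at 10^4 cells/well in triplicate and left 24 h. Test compound (5–300 μM) was added for 24 h, then removed with a PBS wash. MTT was added for 3 h, formazan dissolved in DMSO, and A570 read. IC50 came from nonlinear regression of survival curves, shown as mean ± SE of triplicate independent analyses.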"}, "NCI-H520 [2]": {"test_system": "NCI-H520", "experiment": "MTT cytotoxicity assay, NCI-H520", "settings": "read-out: IC50, NCI-H520", "procedure,_shortened": "as §1"}, "HeLa [3]": {"test_system": "HeLa", "experiment": "Apoptosis, Muse Annexin V & Dead cell kit, HeLa", "settings": "IC50 dose (12.59 μM 4a, 11.26 μM 7b), 24 h; untreated 8.05%"}, "NCI-H520 [4]": {"test_system": "NCI-H520", "experiment": "Apoptosis, Muse Annexin V & Dead cell kit, NCI-H520", "settings": "IC50 dose; untreated 7.15%"}, "NRK-52E": {"test_system": "NRK-52E", "experiment": "MTT cytotoxicity assay, NRK-52E", "settings": "read-out: IC50, NRK-52E, 24 h treatment, normal rat kidney epithelial cell line", "procedure,_shortened": "as §1"}, "[5]": {"settings": "MTT, 24 h treatment, mean of three independent experiments"}}, "note": "Like-named read-outs stand apart in the source and are kept apart here."}
{"smiles": "CCn1c2ccccc2c2cc(C3CC(c4cc5cccc(OC)c5oc4=O)=NN3c3ccccc3)ccc21", "note": "(stereo not drawn) [Compound 5b, 3-(5-(9-Ethyl-9H-carbazol-3-yl)-1-phenyl-4,5-dihydro-1H-pyrazol-3-yl)-8-methoxy-2H-chromen-2-one]", "values": [{"measurement": "IC50", "setting": "HeLa [1]; Homo sapiens, HeLa, 24 h", "result": "39 ± 0.46", "unit": "µM"}, {"measurement": "IC50", "setting": "NCI-H520 [2]; Homo sapiens, NCI-H520, 24 h", "result": "62.7 ± 1.63", "unit": "µM"}]}
{"smiles": "CCn1c2ccccc2c2cc(C3CC(c4cc5c(ccc6ccccc65)oc4=O)=NN3C(C)=O)ccc21", "note": "(stereo not drawn) [Compound 8c, 2-(1-Acetyl-5-(9-ethyl-9H-carbazol-3-yl)-4,5-dihydro-1H-pyrazol-3-yl)-3H-benzo[f]chromen-3-one]", "values": [{"measurement": "IC50", "setting": "HeLa [1]; Homo sapiens, HeLa, 24 h", "result": "55.9 ± 1.3", "unit": "µM"}, {"measurement": "IC50", "setting": "NCI-H520 [2]; Homo sapiens, NCI-H520, 24 h", "result": "77.61 ± 0.34", "unit": "µM"}]}
{"smiles": "CCn1c2ccccc2c2cc(C3CC(c4cc5cccc(OC)c5oc4=O)=NN3C(N)=O)ccc21", "note": "(stereo not drawn) [Compound 4b, 5-(9-Ethyl-9H-carbazol-3-yl)-3-(8-methoxy-2-oxo-2H-chromen-3-yl)-4,5-dihydro-1H-pyrazole-1-carboxamide]", "values": [{"measurement": "IC50", "setting": "HeLa [1]; Homo sapiens, HeLa, 24 h", "result": "29.8 ± 1.85", "unit": "µM"}, {"measurement": "IC50", "setting": "NCI-H520 [2]; Homo sapiens, NCI-H520, 24 h", "result": "22.5 ± 2.15", "unit": "µM"}]}
{"smiles": "CCn1c2ccccc2c2cc(C3CC(c4cc5c(ccc6ccccc65)oc4=O)=NN3c3ccc(C)cc3)ccc21", "note": "(stereo not drawn) [Compound 6c, 2-(5-(9-Ethyl-9H-carbazol-3-yl)-1-(p-tolyl)-4,5-dihydro-1H-pyrazol-3-yl)-3H-benzo[f] chromen-3-one]", "values": [{"measurement": "IC50", "setting": "HeLa [1]; Homo sapiens, HeLa, 24 h", "result": "57.5 ± 1.32", "unit": "µM"}, {"measurement": "IC50", "setting": "NCI-H520 [2]; Homo sapiens, NCI-H520, 24 h", "result": "61.7 ± 1.48", "unit": "µM"}]}
{"smiles": "CCn1c2ccccc2c2cc(C3CC(c4cc5ccccc5oc4=O)=NN3c3ccc(C)cc3)ccc21", "note": "(stereo not drawn) [Compound 6a, 3-(5-(9-Ethyl-9H-carbazol-3-yl)-1-(p-tolyl)-4,5-dihydro-1H-pyrazol-3-yl)-2H-chromen-2-one]", "values": [{"measurement": "IC50", "setting": "HeLa [1]; Homo sapiens, HeLa, 24 h", "result": "67 ± 1.87", "unit": "µM"}, {"measurement": "IC50", "setting": "NCI-H520 [2]; Homo sapiens, NCI-H520, 24 h", "result": "38.3 ± 0.78", "unit": "µM"}]}
{"smiles": "CCn1c2ccccc2c2cc(C3CC(c4cc5c(ccc6ccccc65)oc4=O)=NN3C(N)=O)ccc21", "note": "(stereo not drawn) [Compound 4c, 5-(9-Ethyl-9H-carbazol-3-yl)-3-(3-oxo-3H-benzo[f]chromen-2-yl)-4,5-dihydro-1H-pyrazole-1-carboxamide]", "values": [{"measurement": "IC50", "setting": "HeLa [1]; Homo sapiens, HeLa, 24 h", "result": "43.5 ± 1.02", "unit": "µM"}, {"measurement": "IC50", "setting": "NCI-H520 [2]; Homo sapiens, NCI-H520, 24 h", "result": "55.6 ± 1.93", "unit": "µM"}]}
{"smiles": "CCn1c2ccccc2c2cc(/C=C/C(=O)c3cc4cccc(OC)c4oc3=O)ccc21", "note": "[Compound 3b, (E)-3-(3-(9-Ethyl-9H-carbazol-3-yl)acryloyl)-8-methoxy-2H-chromen-2-one]", "values": [{"measurement": "IC50", "setting": "HeLa [1]; Homo sapiens, HeLa, 24 h", "result": "119 ± 6.88", "unit": "µM"}, {"measurement": "IC50", "setting": "NCI-H520 [2]; Homo sapiens, NCI-H520, 24 h", "result": "103 ± 4.78", "unit": "µM"}]}
{"smiles": "CCn1c2ccccc2c2cc(C3CC(c4cc5ccccc5oc4=O)=NN3C(N)=O)ccc21", "note": "(stereo not drawn) [Compound 4a, 5-(9-Ethyl-9H-carbazol-3-yl)-3-(2-oxo-2H-chromen-3-yl)-4,5-dihydro-1H-pyrazole-1-carboxamide]", "values": [{"measurement": "IC50", "setting": "HeLa [1]; Homo sapiens, HeLa, 24 h", "result": "12.59 ± 0.1", "unit": "µM"}, {"measurement": "IC50", "setting": "NCI-H520 [2]; Homo sapiens, NCI-H520, 24 h", "result": "11.3 ± 0.45", "unit": "µM"}, {"measurement": "apoptotic cells, HeLa", "setting": "HeLa [3]", "result": 25.5, "unit": "%"}, {"measurement": "apoptotic cell death, NCI-H520", "setting": "NCI-H520 [4]", "result": 18, "unit": "%"}]}
{"smiles": "CCn1c2ccccc2c2cc(/C=C/C(=O)c3cc4c(ccc5ccccc54)oc3=O)ccc21", "note": "[Compound 3c, (E)-2-(3-(9-Ethyl-9H-carbazol-3-yl)acryloyl)-3H-benzo[f]chromen-3-one]", "values": [{"measurement": "IC50", "setting": "HeLa [1]; Homo sapiens, HeLa, 24 h", "result": "142 ± 7.77", "unit": "µM"}, {"measurement": "IC50", "setting": "NCI-H520 [2]; Homo sapiens, NCI-H520, 24 h", "result": "133 ± 4.75", "unit": "µM"}]}
{"smiles": "O=c1[nH]cc(F)c(=O)[nH]1", "note": "[5-Fluorouracil, reference compound]", "values": [{"measurement": "IC50", "setting": "HeLa [1]; Homo sapiens, HeLa, 24 h", "result": "55.7 ± 2.1", "unit": "µM"}, {"measurement": "IC50", "setting": "NCI-H520 [2]; Homo sapiens, NCI-H520, 24 h", "result": "8.36 ± 0.45", "unit": "µM"}]}
{"smiles": "CCn1c2ccccc2c2cc(/C=C/C(=O)c3cc4ccccc4oc3=O)ccc21", "note": "[Compound 3a, (E)-3-(3-(9-Ethyl-9H-carbazol-3-yl)acryloyl)-2H-chromen-2-one]", "values": [{"measurement": "IC50", "setting": "HeLa [1]; Homo sapiens, HeLa, 24 h", "result": "132 ± 5.16", "unit": "µM"}, {"measurement": "IC50", "setting": "NCI-H520 [2]; Homo sapiens, NCI-H520, 24 h", "result": "120 ± 3.78", "unit": "µM"}]}
{"smiles": "CCn1c2ccccc2c2cc(C3CC(c4cc5cccc(OC)c5oc4=O)=NN3c3ccc(C)cc3)ccc21", "note": "(stereo not drawn) [Compound 6b, 3-(5-(9-Ethyl-9H-carbazol-3-yl)-1-(p-tolyl)-4,5-dihydro-1H-pyrazol-3-yl)-8-methoxy-2H-chromen-2-one]", "values": [{"measurement": "IC50", "setting": "HeLa [1]; Homo sapiens, HeLa, 24 h", "result": "30.8 ± 0.5", "unit": "µM"}, {"measurement": "IC50", "setting": "NCI-H520 [2]; Homo sapiens, NCI-H520, 24 h", "result": "30 ± 0.33", "unit": "µM"}]}
{"smiles": "CCn1c2ccccc2c2cc(C3CC(c4cc5ccccc5oc4=O)=NN3c3cccc(Cl)c3)ccc21", "note": "(stereo not drawn) [Compound 7a, 3-(1-(3-Chlorophenyl)-5-(9-ethyl-9H-carbazol-3-yl)-4,5-dihydro-1H-pyrazol-3-yl)-2H-chromen-2-one]", "values": [{"measurement": "IC50", "setting": "HeLa [1]; Homo sapiens, HeLa, 24 h", "result": "33.4 ± 0.64", "unit": "µM"}, {"measurement": "IC50", "setting": "NCI-H520 [2]; Homo sapiens, NCI-H520, 24 h", "result": "14.3 ± 0.21", "unit": "µM"}]}
{"smiles": "CCn1c2ccccc2c2cc(C3CC(c4cc5c(ccc6ccccc65)oc4=O)=NN3c3cccc(Cl)c3)ccc21", "note": "(stereo not drawn) [Compound 7c, 2-(1-(3-Chlorophenyl)-5-(9-ethyl-9H-carbazol-3-yl)-4,5-dihydro-1H-pyrazol-3-yl)-3H-benzo[f]chromen-3-one]", "values": [{"measurement": "IC50", "setting": "HeLa [1]; Homo sapiens, HeLa, 24 h", "result": "29 ± 0.84", "unit": "µM"}, {"measurement": "IC50", "setting": "NCI-H520 [2]; Homo sapiens, NCI-H520, 24 h", "result": "20.8 ± 0.27", "unit": "µM"}]}
{"smiles": "CCn1c2ccccc2c2cc(C3CC(c4cc5cccc(OC)c5oc4=O)=NN3C(C)=O)ccc21", "note": "(stereo not drawn) [Compound 8b, 3-(1-Acetyl-5-(9-ethyl-9H-carbazol-3-yl)-4,5-dihydro-1H-pyrazol-3-yl)-8-methoxy-2H-chromen-2-one]", "values": [{"measurement": "IC50", "setting": "HeLa [1]; Homo sapiens, HeLa, 24 h", "result": "76.8 ± 1.45", "unit": "µM"}, {"measurement": "IC50", "setting": "NCI-H520 [2]; Homo sapiens, NCI-H520, 24 h", "result": "54.7 ± 0.65", "unit": "µM"}]}
{"smiles": "CCn1c2ccccc2c2cc(C3CC(c4cc5c(ccc6ccccc65)oc4=O)=NN3c3ccccc3)ccc21", "note": "(stereo not drawn) [Compound 5c, 2-(5-(9-Ethyl-9H-carbazol-3-yl)-1-phenyl-4,5-dihydro-1H-pyrazol-3-yl)-3H-benzo[f] chromen-3-one]", "values": [{"measurement": "IC50", "setting": "HeLa [1]; Homo sapiens, HeLa, 24 h", "result": "55 ± 0.96", "unit": "µM"}, {"measurement": "IC50", "setting": "NCI-H520 [2]; Homo sapiens, NCI-H520, 24 h", "result": "83.6 ± 1.2", "unit": "µM"}]}
{"smiles": "CCn1c2ccccc2c2cc(C3CC(c4cc5cccc(OC)c5oc4=O)=NN3c3cccc(Cl)c3)ccc21", "note": "(stereo not drawn) [Compound 7b, 3-(1-(3-Chlorophenyl)-5-(9-ethyl-9H-carbazol-3-yl)-4,5-dihydro-1H-pyrazol-3-yl)-8-methoxy-2H-chromen-2-one]", "values": [{"measurement": "IC50", "setting": "HeLa [1]; Homo sapiens, HeLa, 24 h", "result": "11.4 ± 0.24", "unit": "µM"}, {"measurement": "IC50", "setting": "NCI-H520 [2]; Homo sapiens, NCI-H520, 24 h", "result": "9.13 ± 0.08", "unit": "µM"}, {"measurement": "apoptotic cells, HeLa", "setting": "HeLa [3]", "result": 24, "unit": "%"}, {"measurement": "apoptotic cell death, NCI-H520", "setting": "NCI-H520 [4]", "result": 16.10, "unit": "%"}]}
{"smiles": "N.N.[Cl][Pt][Cl]", "note": "[Cis-platin, reference compound]", "values": [{"measurement": "IC50", "setting": "HeLa [1]; [5]", "result": "7.75 ± 0.42", "unit": "µM"}, {"measurement": "IC50", "setting": "NCI-H520 [2]; [5]", "result": "10.4 ± 1.35", "unit": "µM"}, {"measurement": "IC50", "setting": "NRK-52E", "result": "12.9 ± 0.4", "unit": "µM"}]}
{"smiles": "CCn1c2ccccc2c2cc(C3CC(c4cc5ccccc5oc4=O)=NN3C(C)=O)ccc21", "note": "(stereo not drawn) [Compound 8a, 3-(1-Acetyl-5-(9-ethyl-9H-carbazol-3-yl)-4,5-dihydro-1H-pyrazol-3-yl)-2H-chromen-2-one]", "values": [{"measurement": "IC50", "setting": "HeLa [1]; Homo sapiens, HeLa, 24 h", "result": "43.2 ± 0.52", "unit": "µM"}, {"measurement": "IC50", "setting": "NCI-H520 [2]; Homo sapiens, NCI-H520, 24 h", "result": "62.5 ± 1.95", "unit": "µM"}]}
{"smiles": "CCn1c2ccccc2c2cc(C3CC(c4cc5ccccc5oc4=O)=NN3c3ccccc3)ccc21", "note": "(stereo not drawn) [Compound 5a, 3-(5-(9-Ethyl-9H-carbazol-3-yl)-1-phenyl-4,5-dihydro-1H-pyrazol-3-yl)-2H-chromen-2-one]", "values": [{"measurement": "IC50", "setting": "HeLa [1]; Homo sapiens, HeLa, 24 h", "result": "92.5 ± 4.25", "unit": "µM"}, {"measurement": "IC50", "setting": "NCI-H520 [2]; Homo sapiens, NCI-H520, 24 h", "result": "81.2 ± 1.46", "unit": "µM"}]}
